Test results reported in ChEMBL document CHEMBL3046318, “Synthesis of a combinatorial library of amides and its evaluation against the fall armyworm, Spodoptera frugiperda” (2011).

Assays:
Type in all cases: functional
[1] = system: Spodoptera frugiperda; assay: Insecticidal activity against 5 day old second instar larvae of Spodoptera frugiperda (fall armyworm) measured after 48 hr topical administration
Outline: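 Topical application to second instar larvae, 1 μL per insect in acetone (control: acetone alone). About 300 mg of artificial diet supplied 1 h after application. Mortality counted at 48 h. Five replicates. Single-sample screens of mixtures were run at 2000 mg L-1, with means compared by Tukey test (P ≤ 0.05). LD50 from log dose probit lines, with Abbott correction for control mortality.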

[2] = system: Spodoptera frugiperda; assay: Insecticidal activity against Spodoptera frugiperda (fall armyworm) during total cycle assessed as mortality at 50 mg/kg compound administration with artificial diet (reference value: 13.3%)
Outline: (§1)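 Ingestion assay on first instar larvae (1 day old), 30 per treatment and per control. Compound was dissolved in acetone, mixed with the diet's ascorbic acid (1.8 g), dried under vacuum at 40 °C, then incorporated into a bean/wheat germ artificial diet at 1-100 mg kg-1. Mortality recorded for the larval phase, the pupal phase and the total cycle.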

[3] = system: Spodoptera frugiperda; assay: Insecticidal activity against pupal phase Spodoptera frugiperda (fall armyworm) assessed as mortality at 1 mg/kg compound administration with artificial diet (reference value: 13.3%); outline: as §1
[4] = system: Spodoptera frugiperda; assay: Insecticidal activity against larval phase Spodoptera frugiperda (fall armyworm) assessed as mortality at 10 mg/kg compound administration with artificial diet (reference value: 6.66%); outline: as §1
[5] = system: Spodoptera frugiperda; assay: Insecticidal activity against pupal phase Spodoptera frugiperda (fall armyworm) assessed as mortality at 10 mg/kg compound administration with artificial diet (reference value: 13.3%); outline: as §1
[6] = system: Spodoptera frugiperda; assay: Insecticidal activity against larval phase Spodoptera frugiperda (fall armyworm) assessed as mortality at 1 mg/kg compound administration with artificial diet (reference value: 6.66%); outline: as §1
[7] = system: Spodoptera frugiperda; assay: Insecticidal activity against pupal phase Spodoptera frugiperda (fall armyworm) assessed as mortality at 50 mg/kg compound administration with artificial diet (reference value: 13.3%); outline: as §1
[8] = system: Spodoptera frugiperda; assay: Insecticidal activity against pupal phase Spodoptera frugiperda (fall armyworm) assessed as mortality at 100 mg/kg compound administration with artificial diet (reference value: 13.3%); outline: as §1
[9] = system: Spodoptera frugiperda; assay: Insecticidal activity against Spodoptera frugiperda (fall armyworm) during total cycle assessed as mortality at 100 mg/kg compound administration with artificial diet (reference value: 13.3%); outline: as §1
[10] = system: Spodoptera frugiperda; assay: Insecticidal activity against larval phase Spodoptera frugiperda (fall armyworm) assessed as mortality at 100 mg/kg compound administration with artificial diet (reference value: 6.66%); outline: as §1
[11] = system: Spodoptera frugiperda; assay: Insecticidal activity against larval phase Spodoptera frugiperda (fall armyworm) assessed as mortality at 50 mg/kg compound administration with artificial diet (reference value: 6.66%); outline: as §1
[12] = system: Spodoptera frugiperda; assay: Insecticidal activity against Spodoptera frugiperda (fall armyworm) during total cycle assessed as mortality at 10 mg/kg compound administration with artificial diet (reference value: 13.3%); outline: as §1
[13] = system: Spodoptera frugiperda; assay: Insecticidal activity against Spodoptera frugiperda (fall armyworm) during total cycle assessed as mortality at 1 mg/kg compound administration with artificial diet (reference value: 13.3%); outline: as §1

SMILES | LD50 [1] [µg/mg] | mortality at 50 mg/kg [2] [%] | mortality at 1 mg/kg [3] [%] | mortality at 10 mg/kg [4] [%] | mortality at 10 mg/kg [5] [%] | mortality at 1 mg/kg [6] [%] | mortality at 50 mg/kg [7] [%] | mortality at 100 mg/kg [8] [%] | mortality at 100 mg/kg [9] [%] | mortality at 100 mg/kg [10] [%] | mortality at 50 mg/kg [11] [%] | mortality at 10 mg/kg [12] [%] | mortality at 1 mg/kg [13] [%]
O=C(/C=C/c1ccc(OC(F)(F)F)cc1)N1CCCCC1 | 0.793 | 93.3 | 61.4 | 63.3 | 48.6 | 65.8 | 69.4 | 75 | 86.6 | 55 | 73.3 | 86.6 | 83.3
O=C(c1ccc(OC(F)(F)F)cc1)N1CCCCC1 | 8.15 |  |  |  |  |  |  |  |  |  |  |  | 
